# Source: the M2OR odorant receptor database
# Target: T1, OR2T4 (Homo sapiens) (UniProt Q8NH00)
# T1 sequence (whole entry): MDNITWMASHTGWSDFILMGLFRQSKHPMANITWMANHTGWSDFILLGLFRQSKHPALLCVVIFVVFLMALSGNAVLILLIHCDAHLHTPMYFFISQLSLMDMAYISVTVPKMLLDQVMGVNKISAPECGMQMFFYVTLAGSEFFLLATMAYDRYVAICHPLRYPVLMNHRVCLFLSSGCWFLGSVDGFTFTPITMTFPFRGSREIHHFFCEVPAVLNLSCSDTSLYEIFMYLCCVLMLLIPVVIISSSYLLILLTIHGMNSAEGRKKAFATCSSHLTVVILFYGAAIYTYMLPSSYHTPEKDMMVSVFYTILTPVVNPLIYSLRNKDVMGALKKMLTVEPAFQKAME
# Settings: stereoisomer not certain
# How it was run: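 Assay methods differ from source to source, frequently being transient luciferase assays in mammalian cell lines. For each receptor–molecule pair, the label responsive (active) applies when the original authors judged the measured signal statistically different from baseline, and non-responsive (inactive) applies otherwise.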
row,SMILES,odorant receptor agonist call
1,CCCCCCCCCCCCCCCC(=O)OC,inactive
2,CC(=O)O,inactive
3,C=C1CCC2CC1C2(C)C (stereo not given),inactive
4,CCCCC(=O)C(C)=O,inactive
5,CCCCCCCCCCCCCCCC(=O)[O-].[H+],inactive
6,CCC(C)CO (stereo not given),inactive
7,CCCCCCCCCCCCCC(=O)OCC,inactive
8,CCCCCCCCCCCCO,inactive
9,CCCCCCCCCCCCCC(=O)O,inactive
10,CCCCCCCC(=O)OCC,inactive
11,CCCCCCCCCCCCCCCCCC(=O)OC,inactive
12,CCCCCCCCCCCCCCCCCC(=O)OCC,inactive
13,CCCCCCCC(=O)[O-].[H+],inactive
14,CCCCCCC(=O)[O-].[H+],inactive
15,CCCCCCCCCCCC(=O)O,inactive
16,CC(C=O)Cc1ccc(C(C)(C)C)cc1 (stereo not given),active
17,Cc1cnc(C)cn1,inactive
18,COc1ccc2[nH]cc(CCNC(C)=O)c2c1,inactive
19,CCCCCCCCCCCC(=O)OC,inactive
20,CCCCCCCCCC(=O)OCC,inactive

row,SMILES,odorant receptor agonist call
1,CCCCCCCCCCCCCC(=O)OC,inactive
2,O=c1ccc2ccccc2o1,inactive
3,CCCCCCCCCCCC(=O)OCC,inactive
4,CCC(O)CC,inactive
5,CC(C)(C)c1ccccc1,inactive
6,CCCCCCCCO,inactive
7,CCCCCCCCCCCCCCCC(=O)OCC,inactive
8,CCCCCCCCCCCCCCC(=O)O,inactive
9,C=C(C)C1CC=C(C)CC1 (stereo not given),inactive
10,CC(C)=CCCC(C)=CCCC(C)=CCO,inactive
11,CCC(=O)O,inactive
12,CCCCCCCCCC(=O)OC,inactive
13,CC(O)C(=O)[O-].[H+] (stereo not given),inactive
14,CCCCOCC(C)O (stereo not given),inactive
15,CCCO,inactive
16,CC(CC=O)c1ccccc1 (stereo not given),inactive
17,CCCCCCCCCCCCCCCCCC(=O)[O-].[H+],inactive
18,CCCC(=O)CC,inactive
19,Cc1cccc(C)c1C,inactive
20,CCCCCCCC(=O)OC,inactive
